Experimental data published in PMC2765488 (Journal of medicinal chemistry, 2009).

What was measured:
[1] = assay type: physicochemical
In short: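 Capacity factors from analytical reversed-phase HPLC retention times (diphenyl column; 0.1% TFA water/acetonitrile; linear 20–100% B over 40 min, 20 min re-equilibration). […] Linear logD–retention correlation gave calculated logD.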

[2] = Mouse pain assay following i.p. administration; assay type: in vivo; conditions: unpublished results of the authors
[3] = CD, in the presence of 50% v/v 2,2,2-trifluoroethanol; cited from earlier work
[4] = test system: 6 Hz corneal stimulation limbic seizure; conditions: cited from earlier work; for Anticonvulsant activity, mice protected/tested, 15' / Anticonvulsant activity, mice protected/tested, 30' / Anticonvulsant activity, mice protected/tested, 1h / Anticonvulsant activity, mice protected/tested, 2h / Anticonvulsant activity, mice protected/tested, 4h: 6 Hz, 32 mA, 4 mg/kg i.p.; for Anticonvulsant activity, mice protected/tested, 15': 15 min after administration; for Anticonvulsant activity, mice protected/tested, 30': 30 min after administration; for Anticonvulsant activity, mice protected/tested, 1h: 1 h after administration; for Anticonvulsant activity, mice protected/tested, 2h: 2 h after administration; for Anticonvulsant activity, mice protected/tested, 4h: 4 h after administration
[5] = test system: human serum albumin; conditions: higher affinity of C8 versus C14; cited from earlier work
[6] = buffered 25% rat blood serum, 37 °C; cited from earlier work

Compound	chromatographic logD [1]	α-helix content [3] [%]	Anticonvulsant activity, mice protected/tested, 15' [4]	Anticonvulsant activity, mice protected/tested, 30' [4]	Anticonvulsant activity, mice protected/tested, 1h [4]	Anticonvulsant activity, mice protected/tested, 2h [4]	Anticonvulsant activity, mice protected/tested, 4h [4]	further results
CCCCCCCC(=O)NCCCC[C@H](NC(=O)[C@H](CCCCN)NC(=O)[C@H](CCCCN)NC(=O)[C@@H]1CCCN1C(=O)CNC(=O)[C@H](CC(C)C)NC(=O)[C@H](CC(C)C)NC(=O)[C@H](Cc1ccc(O)cc1)NC(=O)CNC(=O)[C@H](C)NC(=O)[C@H](CO)NC(=O)[C@H](CC(N)=O)NC(=O)[C@H](CC(C)C)NC(=O)[C@@H](NC(=O)[C@H](Cc1c[nH]c2ccccc12)NC(=O)CNC)[C@@H](C)O)C(=O)N[C@@H](CCCCN)C(N)=O [Gal-B2-C8]	0.78	–	–	–	–	–	–	–
CCCCCCCCCCCCCCCCCC(=O)NCCCC[C@H](NC(=O)[C@H](CCCCN)NC(=O)[C@H](CCCCN)NC(=O)[C@@H]1CCCN1C(=O)CNC(=O)[C@H](CC(C)C)NC(=O)[C@H](CC(C)C)NC(=O)[C@H](Cc1ccc(O)cc1)NC(=O)CNC(=O)[C@H](C)NC(=O)[C@H](CO)NC(=O)[C@H](CC(N)=O)NC(=O)[C@H](CC(C)C)NC(=O)[C@@H](NC(=O)[C@H](Cc1c[nH]c2ccccc12)NC(=O)CNC)[C@@H](C)O)C(=O)N[C@@H](CCCCN)C(N)=O [Gal-B2-C18]	1.35	–	–	–	–	–	–	–
CCCCCCCCCCCCCCCC(=O)NCCCC[C@H](NC(=O)[C@H](CCCCN)NC(=O)[C@H](CCCCN)NC(=O)[C@@H]1CCCN1C(=O)CNC(=O)[C@H](CC(C)C)NC(=O)[C@H](CC(C)C)NC(=O)[C@H](Cc1ccc(O)cc1)NC(=O)CNC(=O)[C@H](C)NC(=O)[C@H](CO)NC(=O)[C@H](CC(N)=O)NC(=O)[C@H](CC(C)C)NC(=O)[C@@H](NC(=O)[C@H](Cc1c[nH]c2ccccc12)NC(=O)CNC)[C@@H](C)O)C(=O)N[C@@H](CCCCN)C(N)=O [Gal-B2]	–	23	3/4	4/4	4/4	4/4	0/4	analgesic activity [2]: comparable analgesic activities; anticonvulsant ED50 ([4]; i.p., 6 Hz pharmacoresistant model of epilepsy): 0.8 mg/kg
CCCCCCCC(=O)O [octanoic acid]	–	–	–	–	–	–	–	affinity to human serum albumin compared to the C14 (myristic acid) [5]: 11 fold
(Sar)WTLNSAGYLLGPKKKK [Gal-(K)4, reference compound]	–	14	0/4	3/4	1/3	0/3	0/4	–
Gal(1-16): unmodified Gal(1-16) analog	–	–	–	–	–	–	–	half-time in 25% rat serum [6]: 7.8 min
